Sampled rows, rich in hits. Any-hit rate of the full collection: about 3.6%.
ZTA counter: ZTA (EBV) inhibition in EBNA-1 counter-screen. P03206. ZTA-DNA binding, fluorescence polarization. inhibition, % at 11 µM. 0.15% of 320,000 active. AID 2234; in the data active = inhibition above about 33%
Target sequence (P03206 whole entry, looked up): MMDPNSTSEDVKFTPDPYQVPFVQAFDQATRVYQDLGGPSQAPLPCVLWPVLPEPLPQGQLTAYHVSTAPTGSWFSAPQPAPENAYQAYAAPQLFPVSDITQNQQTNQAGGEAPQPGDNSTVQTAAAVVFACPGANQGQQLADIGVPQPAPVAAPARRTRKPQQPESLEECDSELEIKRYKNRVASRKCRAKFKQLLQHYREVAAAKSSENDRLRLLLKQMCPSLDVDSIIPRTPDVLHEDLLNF
FID counter: displaces DNA intercalator in HCV helicase counter-screen | 0.17% of 290,000 active | DNA fluorescent intercalator displacement, fluorescence | inhibition, % at 7.9 µM; in the data active = inhibition above about 37%;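 note: 0% = vehicle and 100% = reference compound; higher means more ethidium bromide displaced from hairpin DNA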
FGF22 binding: shifts melting point of recombinant human FGF22 | Q9HCT0 | recombinant FGF22 thermal shift, SYPRO orange fluorescence; percent of sucrose octasulfate shift, DMSO zero | activity (Tm shift, normalised), % at 9.99 µM | 1.5% of 340,000 active | AID 651658;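 active = mean Tm shift, scaled 0 neutral to 100 positive control, at about 1.3% or above, every replicate too, limit read from the data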
Target sequence (Q9HCT0 whole entry, looked up): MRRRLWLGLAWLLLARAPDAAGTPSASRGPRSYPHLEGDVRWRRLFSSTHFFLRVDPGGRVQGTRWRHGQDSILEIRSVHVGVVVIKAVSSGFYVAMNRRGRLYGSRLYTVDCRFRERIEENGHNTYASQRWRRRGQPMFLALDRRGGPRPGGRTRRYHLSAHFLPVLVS
EBNA-1 inh: blocks EBNA-1 binding to DNA; EBNA-1 DNA binding, fluorescence polarization; 0.34% of 300,000 active; AID 1950; inhibition, % at 14.8 µM; in the data active = inhibition above about 28%
GRIN3A LBD mod: modulators (binders) of human NR3A ligand-binding domain. NR3A LBD differential scanning fluorimetry, Tm shift; 0% = protein alone, 100% = glycine-bound protein. Tm shift relative to glycine control, % at 25 µM. 2.5% of 340,000 active. AID 1259313;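 active = melting temperature shift of at least 10% of the positive control shift, at one fixed dose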
NS3 helicase inh: blocks Hepatitis C virus NS3 helicase unwinding | NS3 helicase DNA unwinding, Cy5 molecular beacon fluorescence | inhibition, % at 10.9 µM | 0.56% of 290,000 active;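 active = inhibition above the mean of all tested compounds plus 3 SD, set per campaign, cut at about 35% in these data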;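 note: 0% = DMSO wells and 100% = thioflavine S control wells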
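System: HCV NS3 helicase fragment; control set: DMSO and thioflavine S; technique: Cy5 fluorescence at 0 and 60 min, beacon hairpin quenching; reagent: beacon DNA duplex substrate plus ATP; replicates: singlicate; schedule: 1 h reaction at 25 °C, ATP-initiated; medium: MOPS buffer pH 6.5 with MgCl2, DTT, Tween20, BSA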
Starred values were filed as active, the others as inactive; / = no result shown.

SMILES	ZTA counter	FID counter	FGF22 binding	EBNA-1 inh	GRIN3A LBD mod	NS3 helicase inh
CCNC(=O)[C@H]1[C@H](CO)[C@H]2Cn3c(ccc(-c4ccncc4)c3=O)[C@@H]1N2Cc1ccccc1	/	/	0	/	/	/
Cc1cc(C)n(-c2ncnc3ccccc23)n1	-10	-4	43*	-9	0	1
C#CCOCCOCCOCCNc1nc(N2CCN(C(=O)[C@H](Cc3ccc(O)cc3)n3cc([C@@H](N)C(C)CC)nn3)CC2)nc(N2CCN(C(=O)[C@H](Cc3cc4ccccc4[nH]3)n3cc([C@@H](N)Cc4ccc(O)cc4)nn3)CC2)n1 (stereo partly specified)	9	/	/	12	/	/
Cc1cc([N+](=O)[O-])ccc1Nc1nc2ccccc2n2cnnc12	-6	-1	0	13	37*	1
O=C(NC(NC(=S)Nc1ccccc1O)C(Cl)(Cl)Cl)c1ccco1 (stereo unspecified)	-15	0	0	4	0	4
N#C/C(=C\c1ccc(Cl)cc1)c1nc(-c2ccco2)cs1	-9	-5	0	-4	-5	3
CC=Cc1ccc2n(c1=O)C[C@H]1[C@H](CO)[C@@H](C(=O)N[C@@H](C)c3ccccc3)[C@@H]2N1Cc1cncnc1 (mixture of isomers)	/	/	0	/	/	/
O=C1c2ccccc2NC(c2ccc(-c3ccccc3F)o2)N1O (stereo unspecified)	-21	/	0	/	-2	/
C[C@@H](NC(=O)C[C@H]1CC[C@@H](NC(=O)c2cccnc2)[C@@H](CO)O1)c1ccccc1	/	/	0	/	/	/
C[C@@H]1CCCCO[C@@H](CN(C)C(=O)Nc2cccc3ccccc23)[C@@H](C)CN([C@H](C)CO)C(=O)c2cc(NC(=O)c3ccncc3)ccc2O1	/	/	0	/	/	/
C#CCOCCOCCOCCNc1nc(N2CCN(C(=O)[C@H](CCCCN)n3cc([C@@H](N)CC(C)C)nn3)CC2)nc(N2CCN(C(=O)[C@H](CCCCN)n3cc([C@@H](N)CC(C)C)nn3)CC2)n1	-8	58*	/	-2	3	-65
Cc1c(NS(=O)(=O)c2ccc(Cl)c(C(=O)OCC(=O)NCc3ccco3)c2)c(=O)n(-c2ccccc2)n1C	-1	-45	44*	7	0	1
C[C@H]1CN([C@@H](C)CO)C(=O)c2cc(C#CC(C)(C)O)cnc2O[C@@H]1CN(C)C(=O)c1ccccc1F	/	/	0	/	/	/
O=C(Cc1nc2ccccc2s1)c1ccc(O)cc1O	-5	6	/	-8	/	4
Cc1ccc(S(=O)(=O)/C(C#N)=C/c2c[nH]c3ccccc23)cc1	-14	6	/	-7	13*	-5
COc1ccc2c3c([nH]c2c1)[C@H](CO)N(Cc1ccccc1Cl)CC31CCN(C(C)=O)CC1	/	/	0	/	/	/
COc1ccc(/C=N/NC(=O)c2c(C)nnn2-c2nonc2N)cc1OC	6	-4	43*	6	19*	-14
CCOC(=O)c1sc(NC(=O)Nc2ccc(F)cc2)nc1C	-15	-10	0	4	0	-11
CCCCNC(=S)Nc1ccc2nc(N3CCN(CC)CC3)cc(C)c2c1	13	22	0	6	-5	-69
CCOc1[nH]n(-c2ccccc2)c(=O)c1C=NCC(=O)OC	-18	3	43*	-12	1	-14
Cc1ccc(NC(=O)Nc2ccc(Cl)cc2)c(Br)c1	7	5	/	25	35*	9
O=C(NCc1ccccc1)[C@H]1[C@H](CO)[C@H]2Cn3c(cccc3=O)[C@@H]1N2Cc1ccccn1	/	/	0	/	/	/
O=c1c(O)c(-c2ccc(O)cc2)oc2cc(O)cc(O)c12	4	/	0	-1	13*	/
Cn1c(=O)c2[nH]c(CCNC(=O)c3ccccc3)nc2n(C)c1=O	/	/	43*	/	1	/
O=C(CC1SC(=Nc2cccc3ccccc23)N(Cc2ccccn2)C1=O)Nc1ccccc1Br (stereo unspecified)	2	-1	0	0	-2	10
Cc1nn(-c2ccccc2)c(N)c1C1(O)C(=O)N(C(C)C)c2ccccc21 (stereo unspecified)	-13	-10	0	-21	-13	-2
C[C@@H]1CN([C@H](C)CO)C(=O)Cc2cc(NC(=O)CCCCCC(=O)Nc3ccccc3N)ccc2O[C@H]1CN(C)Cc1ccc(Oc2ccccc2)cc1	/	/	0	/	/	/
COCC(=O)Nc1ccc2c(c1)[C@@H]1C[C@H](CC(=O)N3CCCCC3)O[C@@H](CO)[C@@H]1O2	/	/	0	/	/	/

Screening results (PubChem BioAssay)
